This note sets out measurements from ChEMBL document CHEMBL1127424, “7-azetidinylquinolones as antibacterial agents. 2. Synthesis and biological activity of 7-(2,3-disubstituted-1-azetidinyl)-4-oxoquinoline- and -1,8-naphthyridine-3-carboxylic acids. Properties and structure-activity relationships of quinolones with an azetidine moiety” (J Med Chem, 1994).

Data set [1] is described as follows: Measured ionization constant (pKa). The note with it: read-out: pKa1. Type of data set: physicochemical. In short, it runs like this: (§1)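 Spectrophotometric titration at 20 ± 1 °C, 0.1 M ionic strength, pH varied with H2SO4 or NaOH made up in the compound stock. Absorbance followed at compound-specific wavelengths chosen from 200–400 nm scans. pKa1 and pKa2 taken as the inflection points of the two-step absorbance vs pH curve.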

Data set [2] is described as follows: Dissociation constant (pKa). As to conditions: read-out: pKa2. Type of data set: physicochemical. In short, it runs like this: as §1
Data set [3] is described as follows: HPLC capacity factor (k'). Type of data set: ADME. In short, it runs like this:
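Ion-pair reversed-phase HPLC on ODS-2 (10 μm) at 45 °C. Mobile phase: 10 mM sodium heptanesulfonate plus 50 mM KH2PO4 (pH 3.5)–methanol 45:55, 1 mL/min. Samples at 100 μg/mL in DMF, injected in duplicate, UV 280 nm. k' = (tR − t0)/t0.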

A short description of data set [4]: AUC (0-4 hr) ug/ml/h. As to conditions: plasma. Further details: time < 4 hr; concentration or dose not given beside the values. The data set is classed as ADME, cell-free. In short, it runs like this:
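Mice dosed once orally at 50 mg/kg; blood taken from groups of six mice at 0.5, 1, 2 and 4 h. Serum drug assayed by disk agar diffusion bioassay (Bacillus subtilis ATCC 6633 on Seed Agar, 37 °C, 18 h), giving total activity.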

Data set [5] is described as follows: Solubility (buffer pH 7.4). The data set is classed as physicochemical. The note with it: read-out: S. In short, it runs like this:
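Excess solid shaken in 0.05 M phosphate buffer pH 7.4 for 24 h at 25 °C. Suspension filtered through 0.22 μm, discarding the first portion. Filtrate diluted in 0.1 N HCl or 0.1 N NaOH and read by UV at the compound's absorbance maximum.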

The test system of another data set is Bacillus cereus. The data set can be described thus: In vitro minimum inhibitory concentration for Bacillus cereus ATCC 11778. The data set is classed as functional. The procedure, abridged: (§2)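 Serial 2-fold agar dilution in Mueller Hinton medium, run alongside a reference quinolone. Inoculum adjusted to 10⁸ cfu/mL; compound range 0.007–16 μg/mL.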
The next data set deals with Bacillus subtilis. The data set is described as follows: In vitro minimum inhibitory concentration for Bacillus subtilis ATCC 6633. Type of data set: functional. The procedure, abridged: as §2
In another data set the test system is Escherichia coli. The data set can be described thus: In vitro minimum inhibitory concentration for Escherichia coli ATCC 10799. The data set is classed as functional. In short, it runs like this: as §2
The subject of the next data set is Enterobacter cloacae. The data set is described as follows: In vitro minimum inhibitory concentration for Enterobacter cloacae ATCC 23355. Type of data set: functional.
Another data set concerns Klebsiella pneumoniae. The data set can be described thus: In vitro minimum inhibitory concentration to inhibit Klebsiella pneumoniae ATCC 10031. Type of data set: functional. In short, it runs like this: as §2
For data set [6], the system named is Mus musculus. The data set can be described thus: Evaluation of efficacy on systemic infections Escherichia coli HM-42, after oral administration in mice. The data set is classed as functional. The procedure, abridged:
(§3)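 Single oral dose given immediately after infection, one of four doses per group, chosen from in vitro activity. Survival scored after one week. ED50 (total mg/kg protecting 50%) interpolated from survival rates.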

Data set [7] concerns Mus musculus. The data set can be described thus: Evaluation of efficacy on systemic infections Pseudomonas aeruginosa HS-116, after oral administration in mice. The data set is classed as functional. The procedure, abridged:
as §3

In data set [8] the test system is Mus musculus. The data set can be described thus: Evaluation of efficacy on systemic infections Staphylococcus aureus HS-93, after oral administration in mice. Type of data set: functional. In short, it runs like this:
as §3

The next data set concerns Morganella morganii. The data set is described as follows: In vitro minimum inhibitory concentration for Morganella morganii ATCC 8019. Type of data set: functional. In short, it runs like this:
as §2

The test system of another data set is Proteus vulgaris. The data set can be described thus: In vitro minimum inhibitory concentration for Proteus vulgaris ATCC 8427. Type of data set: functional. In short, it runs like this:
as §2

The subject of data set [9] is Staphylococcus epidermidis. The data set can be described thus: In vitro minimum inhibitory concentration for Staphylococcus epidermidis ATCC 155-1. Type of data set: functional. In short, it runs like this: as §2
A further data set relates to Staphylococcus aureus. The data set can be described thus: In vitro minimum inhibitory concentration for Staphylococcus aureus ATCC 25178. The data set is classed as functional. In short, it runs like this:
as §2

The subject of a further data set is Enterococcus faecalis. The data set can be described thus: In vitro minimum inhibitory concentration for Streptococcus faecalis ATCC 10541. The data set is classed as functional. In short, it runs like this: as §2
A further data set relates to Pseudomonas aeruginosa. The data set is described as follows: In vitro minimum inhibitory concentration for Pseudomonas aeruginosa ATCC 10145. Type of data set: functional. The procedure, abridged: as §2

Structures are written as SMILES. ≈ marks a conversion by molar mass, not a printed value. Where “and” joins values, the source holds several entries; their conditions need not be identical. Identical values can stand only once.

Regarding `CCNC1CN(c2c(F)cc3c(=O)c(C(=O)O)cn(C4CC4)c3c2F)C1`, the figures for the pKa in data set [1] and in [2] were 6.2 and 8.57, respectively. The “Log k'” value in [3] is 0.0996.

With `CN(C)C1CN(c2cc3c(cc2F)c(=O)c(C(=O)O)cn3C2CC2)C1`, the results for the pKa in data set [1] and in [2] were 6.44 and 7.81, respectively. The “Log k'” value in [3] is on record as 0.482.

Broadly, the AUC is concentration integrated over time. Usually MIC stands for the smallest concentration in the dilution series that meets the test's criterion for growth inhibition. By ED50 is commonly meant the midpoint of the dose-response relation. Regarding `C[C@H]1[C@H](N)CN1c1c(F)cc2c(=O)c(C(=O)O)cn(-c3ccc(F)cc3F)c2c1F`, in data set [4], the AUC amounted to 22300 ng·h/mL. The “Log k'” value in data set [3] amounted to 0.2644. Besides, in data set [5], the solubility came out at 23.4 µg/mL (≈ 55.5 µM). Moreover, the minimum inhibitory concentration (MIC) with Bacillus cereus was 0.12 µg/mL (≈ 0.285 µM); against Bacillus subtilis, 0.06 µg/mL (≈ 0.142 µM); against Escherichia coli it was 0.12 µg/mL (≈ 0.285 µM); in the data set on Enterobacter cloacae, 0.06 µg/mL (≈ 0.142 µM); with Klebsiella pneumoniae, 0.06 µg/mL (≈ 0.142 µM); against Morganella morganii, 0.25 µg/mL (≈ 0.593 µM). Besides, the MIC with Proteus vulgaris stood at 0.5 µg/mL (≈ 1.19 µM); in data set [9] it was 0.12 µg/mL (≈ 0.285 µM); with Staphylococcus aureus it was 0.12 µg/mL (≈ 0.285 µM); against Enterococcus faecalis, 1 µg/mL (≈ 2.37 µM); in the data set with Pseudomonas aeruginosa, 1 µg/mL (≈ 2.37 µM). In addition, the figures for the ED50 in the data set with Mus musculus [6], with Mus musculus [7] and in the data set on Mus musculus [8] were 2.3 mg/kg, 61 mg/kg and 10 mg/kg, respectively.

For the compound `CC1(N)CN(c2c(F)cc3c(=O)c(C(=O)O)cn(C4CC4)c3c2F)C1`, the pKa in data set [1] was determined as 6.23; in data set [2], 8.33. Further, the “Log k'” value in [3] was -0.0177 and 0.0094.

Regarding `CNC1CN(c2cc3c(cc2F)c(=O)c(C(=O)O)cn3C2CC2)C1`, the pKa stood at 6.54 in data set [1] and 8.56 in data set [2]. Besides, the “Log k'” value in data set [3] is 0.0215.

`C[C@H]1[C@H](N)CN1c1cc2c(cc1F)c(=O)c(C(=O)O)cn2C1CC1` came in with an AUC in data set [4] of 9200 ng·h/mL. For the same compound, in data set [1], the pKa came out at 6.46. Further, the “Log k'” value in data set [3] is reported as -0.0132. Moreover, the solubility in data set [5] came out at 9.9 µg/mL (≈ 29.9 µM). Besides, the MIC was found to be 0.06 µg/mL (≈ 0.181 µM) in the data set with Bacillus cereus; 0.03 µg/mL (≈ 0.0905 µM) in the data set with Bacillus subtilis; 0.03 µg/mL (≈ 0.0905 µM) against Escherichia coli; 0.03 µg/mL (≈ 0.0905 µM) in the data set on Enterobacter cloacae; 0.03 µg/mL (≈ 0.0905 µM) in the data set on Klebsiella pneumoniae; 0.03 µg/mL (≈ 0.0905 µM) with Morganella morganii. In addition, the MIC in the data set with Proteus vulgaris came to 0.06 µg/mL (≈ 0.181 µM); in [9], 0.12 µg/mL (≈ 0.362 µM); against Staphylococcus aureus it was 0.12 µg/mL (≈ 0.362 µM); against Enterococcus faecalis, 0.25 µg/mL (≈ 0.754 µM); against Pseudomonas aeruginosa, 0.25 µg/mL (≈ 0.754 µM). Besides, the ED50 was 3.5 mg/kg in the data set on Mus musculus [6], 108 mg/kg in the data set on Mus musculus [7] and 22.3 mg/kg in the data set on Mus musculus [8].

On to `CN(C)C1(C)CN(c2cc3c(cc2F)c(=O)c(C(=O)O)cn3C2CC2)C1`, for which the pKa in [1] was 6.47; in data set [2], 7.9. Further, the “Log k'” value in [3] was found to be 0.5153.

As for `C[C@H]1[C@@H](N)CN1c1cc2c(cc1F)c(=O)c(C(=O)O)cn2C1CC1`, in [4], the AUC was 3700 ng·h/mL. For the same compound, the “Log k'” value in data set [3] came to 0.0457. In [5], the solubility is 6.1 µg/mL (≈ 18.4 µM). Besides, the MIC against Bacillus cereus was determined as 0.06 µg/mL (≈ 0.181 µM); against Bacillus subtilis it was 0.03 µg/mL (≈ 0.0905 µM); in the data set on Escherichia coli, 0.06 µg/mL (≈ 0.181 µM); against Enterobacter cloacae it was 0.03 µg/mL (≈ 0.0905 µM); in the data set on Klebsiella pneumoniae, 0.03 µg/mL (≈ 0.0905 µM); against Morganella morganii, 0.03 µg/mL (≈ 0.0905 µM). In addition, the MIC with Proteus vulgaris came to 0.06 µg/mL (≈ 0.181 µM); in data set [9], 0.06 µg/mL (≈ 0.181 µM); with Staphylococcus aureus, 0.12 µg/mL (≈ 0.362 µM); against Enterococcus faecalis, 0.5 µg/mL (≈ 1.51 µM); with Pseudomonas aeruginosa it was 0.5 µg/mL (≈ 1.51 µM). The ED50 in the data set on Mus musculus [6] came to 20 mg/kg; in the data set on Mus musculus [7] it was 277 mg/kg; in the data set on Mus musculus [8], 36.7 mg/kg.

Compound `C[C@H]1[C@@H](N)CN1c1c(F)cc2c(=O)c(C(=O)O)cn(C3CC3)c2c1F` displayed an AUC in data set [4] of 9000 ng·h/mL. Moreover, the “Log k'” value in data set [3] is on record as 0.0813. Further, the solubility in data set [5] worked out at 23.6 µg/mL (≈ 67.6 µM). The MIC against Bacillus cereus came out at 0.12 µg/mL (≈ 0.344 µM); in the data set on Bacillus subtilis, 0.06 µg/mL (≈ 0.172 µM); with Escherichia coli, 0.12 µg/mL (≈ 0.344 µM); in the data set on Enterobacter cloacae, 0.06 µg/mL (≈ 0.172 µM); against Klebsiella pneumoniae, 0.12 µg/mL (≈ 0.344 µM); in the data set with Morganella morganii, 0.012 µg/mL (≈ 0.0344 µM). Also, the MIC with Proteus vulgaris was 0.25 µg/mL (≈ 0.716 µM); in data set [9] it was 0.12 µg/mL (≈ 0.344 µM); against Staphylococcus aureus, 0.012 µg/mL (≈ 0.0344 µM); in the data set on Enterococcus faecalis, 1 µg/mL (≈ 2.86 µM); in the data set on Pseudomonas aeruginosa it was 1 µg/mL (≈ 2.86 µM). For the same compound, the ED50 in the data set with Mus musculus [6] worked out at 6.2 mg/kg; in the data set on Mus musculus [7] it was 123 mg/kg; with Mus musculus [8] it was 18.6 mg/kg.
